Laboratory results taken from ChEMBL document CHEMBL1128230, “5'-[4-(Pivaloyloxy)-1,3,2-dioxaphosphorinan-2-yl]-2'-deoxy-5-fluorouridine: a membrane-permeating prodrug of 5-fluoro-2'-deoxyuridylic acid (FdUMP)” (J Med Chem, 1995).

How the values were obtained:
[1] = test system: Mus musculus; experiment: Percentage increase in life span of treated mice implanted intraperitoneally with P-388 leukemia sensitive cells compared with controls at a dose of 100 mg/kg.; format: functional; conditions: P388, ip, route intraperitoneal
How it was run: (§1)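 Male BDF1 mice (six per group, average 22 g) inoculated ip with 1 × 10^6 P-388 cells, wild-type or FU-resistant subline, on day 0. Drugs given ip daily for 5 consecutive days starting 24 h after implantation, in 0.9% saline or Emulphor 620 vehicle; followed until death. Median survival of treated (T) vs saline controls (C); % ILS = (T/C − 1) × 100; body weight change recorded.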

[2] = test system: Mus musculus; experiment: Percentage increase in life span of treated mice implanted intraperitoneally with P-388 leukemia sensitive cells compared with controls at a dose of 150 mg/kg.; format: functional; conditions: P388, ip, route intraperitoneal; how it was run: as §1
[3] = test system: Mus musculus; experiment: Percentage increase in life span of treated mice implanted intraperitoneally with P-388 leukemia sensitive cells compared with controls at a dose of 67 mg/kg.; format: functional; conditions: P388, ip, route intraperitoneal; how it was run: as §1
[4] = test system: Mus musculus; experiment: Median survival time of […] implanted intraperitoneally with P-388 leukemia sensitive cells at a dose of 100 mg/kg.; format: functional; conditions: route intraperitoneal
[5] = test system: Mus musculus; experiment: Median survival time of 15 mice implanted intraperitoneally with P-388 leukemia sensitive cells at a dose of 150 mg/kg.; format: functional; conditions: route intraperitoneal
[6] = test system: Mus musculus; experiment: Median survival time of 15 mice implanted intraperitoneally with P-388 leukemia sensitive cells at a dose of 67 mg/kg.; format: functional; conditions: route intraperitoneal
[7] = test system: Mus musculus; experiment: Percentage increase in life span of treated mice implanted intraperitoneally with P-388 leukemia resistant cells compared with controls at a dose of 100 mg/kg.; format: functional; conditions: P388, ip, route intraperitoneal; how it was run: as §1
[8] = test system: Mus musculus; experiment: Percentage increase in life span of treated mice implanted intraperitoneally with P-388 leukemia resistant cells compared with controls at a dose of 150 mg/kg.; format: functional; conditions: P388, ip, route intraperitoneal; how it was run: as §1
[9] = test system: Mus musculus; experiment: Median survival time of […] implanted intraperitoneally with P-388 leukemia resistant cells at a dose of 100 mg/kg.; format: functional; conditions: route intraperitoneal
[10] = test system: Mus musculus; experiment: Median survival time of […] implanted intraperitoneally with P-388 leukemia resistant cells at a dose of 150 mg/kg.; format: functional; conditions: route intraperitoneal
[11] = test system: Mus musculus; experiment: Median survival time of […] implanted intraperitoneally with P-388 leukemia resistant cells at a dose of 67 mg/kg.; format: functional; conditions: route intraperitoneal
[12] = test system: Mus musculus; experiment: Average percentage weight change on day 5 in mice implanted intraperitoneally with P-388 leukemia sensitive cells at a dose of 150 mg/kg.; format: functional; conditions: route intraperitoneal
How it was run: (§2)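 Male BDF1 mice, six per group, average weight 22 g; 1 × 10^6 P-388 cells (FU-sensitive P-388/0 or FU-resistant P-388/FU) inoculated ip on day 0. Dosing ip daily for 5 consecutive days starting 24 h after implantation. Saline vehicle for FU and FUdR; Emulphor 620 formulation for the prodrug. Followed until death. % ILS = (T/C − 1) × 100 from median survival versus saline-treated controls.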

[13] = test system: Mus musculus; experiment: Average percentage weight change on day 5 in mice implanted intraperitoneally with P-388 leukemia sensitive cells at a dose of 67 mg/kg.; format: functional; conditions: route intraperitoneal; how it was run: as §2
[14] = test system: Mus musculus; experiment: Average percentage weight change on day 5 in mice implanted intraperitoneally with P-388 leukemia resistant cells at a dose of 100 mg/kg.; format: functional; conditions: route intraperitoneal; how it was run: as §2
[15] = test system: Mus musculus; experiment: Average percentage weight change on day 5 in mice implanted intraperitoneally with P-388 leukemia resistant cells at a dose of 150 mg/kg.; format: functional; conditions: route intraperitoneal; how it was run: as §2
[16] = test system: Mus musculus; experiment: Average percentage weight change on day 5 in mice implanted intraperitoneally with P-388 leukemia resistant cells at a dose of 67 mg/kg.; format: functional; conditions: route intraperitoneal; how it was run: as §2
[17] = test system: Mus musculus; experiment: Average percentage weight change on day 5 in mice implanted intraperitoneally with P-388 leukemia sensitive cells at a dose of 100 mg/kg at a dose of 100 mg/kg.; format: functional; how it was run: as §2
[18] = test system: Mus musculus; experiment: Percentage increase in life span of treated mice implanted intraperitoneally with P-388 leukemia resistant cells compared with controls at a dose of 67 mg/kg.; format: functional; conditions: P388, ip, route intraperitoneal; how it was run: as §1
[19] = test system: CHO; experiment: Growth inhibitory activity against CHO cells in culture.; format: functional, cell-based; conditions: Cricetulus griseus
How it was run: (§3)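 CHO cells and FU-resistant CHO subline plated at about 200 cells per 35-mm dish and cloned with drug at 0, 0.5, 1.5, 5, 10, 50 and 100 µM for 7 days at 37 °C in humidified CO2. Clones fixed in 10% formaldehyde and stained with 0.1% crystal violet. Minimum inhibitory concentration is the lowest concentration giving colonies of fewer than 50 cells.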

[20] = test system: CHO-FU; experiment: Growth inhibitory activity against CHO/FU cells in culture.; format: functional, cell-based; conditions: Cricetulus griseus; how it was run: as §3
[21] = test system: Mus musculus; experiment: Percentage increase in life span of treated mice implanted intraperitoneally with P-388 leukemia sensitive cells compared with controls at a dose of 20 mg/kg.; format: functional; conditions: P388, ip, route intraperitoneal; how it was run: as §1
[22] = test system: Mus musculus; experiment: Percentage increase in life span of treated mice implanted intraperitoneally with P-388 leukemia sensitive cells compared with controls at a dose of 30 mg/kg.; format: functional; conditions: P388, ip, route intraperitoneal; how it was run: as §1
[23] = test system: Mus musculus; experiment: Median survival time of 15 mice implanted intraperitoneally with P-388 leukemia sensitive cells at a dose of 20 mg/kg.; format: functional; conditions: route intraperitoneal
[24] = test system: Mus musculus; experiment: Median survival time of 15 mice implanted intraperitoneally with P-388 leukemia sensitive cells at a dose of 30 mg/kg.; format: functional; conditions: route intraperitoneal; how it was run: as §1
[25] = test system: Mus musculus; experiment: Percentage increase in life span of treated mice implanted intraperitoneally with P-388 leukemia resistant cells compared with controls at a dose of 20 mg/kg.; format: functional; conditions: P388, ip, route intraperitoneal; how it was run: as §1
[26] = test system: Mus musculus; experiment: Percentage increase in life span of treated mice implanted intraperitoneally with P-388 leukemia resistant cells compared with controls at a dose of 30 mg/kg.; format: functional; conditions: P388, ip, route intraperitoneal; how it was run: as §1
[27] = test system: Mus musculus; experiment: Percentage increase in life span of treated mice implanted intraperitoneally with P-388 leukemia resistant cells compared with controls at a dose of 40 mg/kg.; format: functional; conditions: P388, ip, route intraperitoneal; how it was run: as §1
[28] = test system: Mus musculus; experiment: Median survival time of 15 mice implanted intraperitoneally with P-388 leukemia resistant cells at a dose of 20 mg/kg.; format: functional; conditions: route intraperitoneal
[29] = test system: Mus musculus; experiment: Median survival time of 15 mice implanted intraperitoneally with P-388 leukemia resistant cells at a dose of 30 mg/kg.; format: functional; conditions: route intraperitoneal
[30] = test system: Mus musculus; experiment: Median survival time of 15 mice implanted intraperitoneally with P-388 leukemia resistant cells at a dose of 40 mg/kg.; format: functional; conditions: route intraperitoneal
[31] = test system: Mus musculus; experiment: Average percentage weight change on day 5 in mice implanted intraperitoneally with P-388 leukemia sensitive cells at a dose of 20 mg/kg.; format: functional; conditions: route intraperitoneal; how it was run: as §1
[32] = test system: Mus musculus; experiment: Average percentage weight change on day 5 in mice implanted intraperitoneally with P-388 leukemia sensitive cells at a dose of 30 mg/kg.; format: functional; conditions: route intraperitoneal; how it was run: as §1
[33] = test system: Mus musculus; experiment: Average percentage weight change on day 5 in mice implanted intraperitoneally with P-388 leukemia resistant cells at a dose of 20 mg/kg.; format: functional; conditions: route intraperitoneal; how it was run: as §1
[34] = test system: Mus musculus; experiment: Average percentage weight change on day 5 in mice implanted intraperitoneally with P-388 leukemia resistant cells at a dose of 30 mg/kg.; format: functional; conditions: route intraperitoneal; how it was run: as §1
[35] = test system: Mus musculus; experiment: Average percentage weight change on day 5 in mice implanted intraperitoneally with P-388 leukemia resistant cells at a dose of 40 mg/kg.; format: functional; conditions: route intraperitoneal; how it was run: as §1
[36] = test system: Mus musculus; experiment: Percentage increase in life span of treated mice implanted intraperitoneally with P-388 leukemia sensitive cells compared with controls for a dose of 100 mg/kg.; format: functional; conditions: P388, ip, route intraperitoneal
How it was run: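 Male BDF1 mice (six per group, about 22 g) inoculated ip with 1 × 10^6 P-388/0 leukemia cells on day 0. Drugs given ip daily for 5 consecutive days starting 24 h after implantation, in 0.9% saline or Emulphor 620 vehicle. Animals followed until death. %ILS = (T/C − 1) × 100 from median survival of treated versus saline-treated controls.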

[37] = test system: Mus musculus; experiment: Median survival time of […] implanted intraperitoneally with P-388 leukemia sensitive cells for a dose of 100 mg/kg.; format: functional; conditions: route intraperitoneal
[38] = test system: Mus musculus; experiment: Percentage increase in life span of treated mice implanted intraperitoneally with P-388 leukemia resistant cells compared with controls for a dose of 100 mg/kg.; format: functional; conditions: P388, ip, route intraperitoneal; how it was run: as §1
[39] = test system: Mus musculus; experiment: Median survival time of […] implanted intraperitoneally with P-388 leukemia resistant cells for a dose of 100 mg/kg.; format: functional; conditions: route intraperitoneal
[40] = test system: Mus musculus; experiment: Average percentage weight change on day 5 in mice implanted intraperitoneally with P-388 leukemia sensitive cells for a dose of 100 mg/kg.; format: functional; conditions: route intraperitoneal; how it was run: as §2
[41] = test system: Mus musculus; experiment: Average percentage weight change on day 5 in mice implanted intraperitoneally with P-388 leukemia resistant cells for a dose of 100 mg/kg.; format: functional; conditions: route intraperitoneal; how it was run: as §2

## O=c1[nH]c(=O)n([C@H]2C[C@H](O)[C@@H](CO)O2)cc1F [FLOXURIDINE]
[1]
  ILS at 100 mg/kg: 73%
[2]
  ILS at 150 mg/kg: 82%
[3]
  ILS at 67 mg/kg: 45%
[4]
  MST: 19 days
[5]
  MST: 20 days
[6]
  MST: 16 days
[7]
  ILS at 100 mg/kg: 18%
[8]
  ILS at 150 mg/kg: 18%
[9]
  MST: 13 days
[10]
  MST: 13 days
[11]
  MST: 12 days
[12]
  Weight change: -5%
[13]
  Weight change: -2%
[14]
  Weight change: -10%
[15]
  Weight change: -10%
[16]
  Weight change: -6%
[17]
  Weight change: -4%
[18]
  ILS at 67 mg/kg: 9%

## O=c1[nH]cc(F)c(=O)[nH]1 [FLUOROURACIL]
[19]
  IC50: 5 µM
[20]
  IC50: 100 µM
[21]
  ILS at 20 mg/kg: 45%
[22]
  ILS at 30 mg/kg: 55%
[23]
  MST: 16 days
[24]
  MST: 17 days
[25]
  ILS at 20 mg/kg: -9%
[26]
  ILS at 30 mg/kg: -18%
[27]
  ILS at 40 mg/kg: -18%
[28]
  MST: 10 days
[29]
  MST: 9 days
[30]
  MST: 9 days
[31]
  Weight change: -5%
[32]
  Weight change: -15%
[33]
  Weight change: -6%
[34]
  Weight change: -15%
[35]
  Weight change: -18%

## O=S(=O)([O-])CCS.[Na+] [MESNA]
[36]
  ILS at 100 mg/kg: 0%
[37]
  MST: 11 days
[38]
  ILS at 100 mg/kg: 0%
[39]
  MST: 11 days
[40]
  Weight change: 10%
[41]
  Weight change: 12%

## C=CC=O [ACROLEIN]
[19]
  IC50: 50 µM
[20]
  IC50: 50 µM
